Hits are enriched below; roughly 4.9% of the tested compounds scored in any of these assays.
STAT3 activator – STAT3 signaling activation; U3A cells, IL-6 STAT3-luciferase reporter, luminescence; 100% = signal with IL-6 EC80 alone; activation (% of control), % at 5.6 µM; 190,000 compounds, 0.91% hits; AID 871;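 active = activation above the screen-wide mean of compound activation plus 3 SD, cut at about 130% in these data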;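 note: 0% = background luminescence of wells with medium and substrate only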
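Material: STAT3-luciferase reporter U3A cells; Probe or stimulus: IL-6 (33 ng/mL); Incubation: compound pre-incubation 1 h before IL-6, then 6 h stimulation at 37 °C; Technique: luminescence from STAT3-driven luciferase reporter; Evaluation: % activation versus median of IL-6-stimulated wells; Controls: IL-6-only high control.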
STAT1 blocker – STAT1 signaling inhibition; AID 920; inhibition, % at 5.5 µM; NIH 3T3 STAT1-luciferase reporter, IFN-gamma, luminescence; 200,000 compounds, 0.35% hits;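 active = inhibition above a set limit, the mean inhibition across all tested compounds plus 3 SD, cut at about 34% in these data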;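 note: 0% = IFN-gamma with DMSO and 100% = IFN-gamma with 300 µM nifuroxazide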
FLuc stim CS – firefly luciferase counter-screen for stimulation assays; ATPlite luciferase biochemical, luminescence, 10 min; 0 = ATP-free wells, 1 = DMSO control; activation factor at 10 µM; 200,000 tested, under 10 active; AID 1027;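 active = luciferase activation factor, scaled between plate controls, of at least 2 with compound at 10 µM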
Target sequence (P08659 whole entry, looked up): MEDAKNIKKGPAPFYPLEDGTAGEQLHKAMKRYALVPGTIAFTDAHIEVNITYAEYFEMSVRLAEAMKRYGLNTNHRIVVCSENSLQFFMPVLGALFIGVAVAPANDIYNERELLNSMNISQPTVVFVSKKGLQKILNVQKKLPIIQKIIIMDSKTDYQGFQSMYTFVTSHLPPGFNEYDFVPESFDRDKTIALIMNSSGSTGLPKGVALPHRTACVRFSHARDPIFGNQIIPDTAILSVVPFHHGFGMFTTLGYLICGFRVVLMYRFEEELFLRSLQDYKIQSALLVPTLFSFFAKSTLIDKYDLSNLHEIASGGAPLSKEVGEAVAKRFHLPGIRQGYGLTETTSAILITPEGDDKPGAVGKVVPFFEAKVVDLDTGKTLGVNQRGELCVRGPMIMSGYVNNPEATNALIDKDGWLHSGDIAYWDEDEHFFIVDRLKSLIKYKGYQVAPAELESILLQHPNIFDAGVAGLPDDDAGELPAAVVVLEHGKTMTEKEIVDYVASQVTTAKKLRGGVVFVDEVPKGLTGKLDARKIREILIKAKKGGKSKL
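System: Luciferase/luciferin detection reagent, cell-free biochemical luciferase assay | Medium: PBS buffer for ATP | Dosing: Test compounds dosed from 2 mM stocks in 100% DMSO | Timing: 10 min at ambient temperature | Signal: Luminescence measurement of luciferase light output | Evaluation: Luciferase activation, seen as luminescence increase over controls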
STAT3 inh-1 – STAT3 signaling inhibition | U3A cells, IL-6 STAT3-luciferase reporter, luminescence; host cell line lacks STAT1 | inhibition, % at 5.5 µM | 190,000 compounds, 0.89% hits | AID 862;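 active = inhibition above the mean inhibition across all screened compounds plus 3 SD, cut at about 44% in these data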;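 note: 0% = DMSO only wells and 100% = 100 µM nifuroxazide control wells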
FLuc inhib CS – Photinus pyralis luciferase inhibition counter-screen; ATPLite firefly luciferase biochemical luminescence, 10 min; P08659; 200,000 compounds, 1.5% hits; inhibition, % at 10 µM;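 active = inhibition above about 50% when tested at 10 µM, limit read from the data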
STAT1 act – STAT1 signaling activation; NIH 3T3 STAT1-luciferase reporter, IFN-gamma, luminescence; 100% = IFN-gamma alone, no compound; activation (% of control), % at 5.5 µM; 200,000 compounds, 2.6% hits; AID 932;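 active = activation above the screen-wide mean activation plus 3 SD, cut at about 130% in these data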;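 note: raw ratio to IFN-gamma control signal so 100% means no change and 0% no light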
STAT3 inh-2 – confirmation of STAT3 signaling inhibitors; shares compounds with STAT3 inh-1; U3A cells, IL-6 STAT3 luciferase reporter, luminescence; cell line lacks STAT1; inhibition, % at 5.7 µM; 1,200 compounds, 45% hits; AID 1265;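 active = inhibition above the hit cutoff computed for the primary STAT3 screen, cut at about 44% in these data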;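 note: 0% = IL-6 plus DMSO and 100% = IL-6 plus nifuroxazide control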
NFkB inh STAT3ct – inhibits NF-kappaB, counter-screen to STAT3 inhibitors. shares compounds with STAT3 inh-1. HEK293T NF-kB luciferase reporter, TNF-alpha induced. inhibition, % at 5.7 µM. 1,200 compounds, 36% hits;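 active = inhibition above the mean of solvent-only control wells plus 3 SD, cutoff set per campaign, cut at about 13% in these data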;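 note: 0% = TNF-alpha with DMSO and 100% = TNF-alpha with MG high control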
STAT1 inh 2 – counter-screen for STAT3 inhibitors: STAT1 inhibition. shares compounds with STAT3 inh-1. NIH 3T3 STAT1-luciferase reporter, IFN-gamma induced, luminescence. inhibition, % at 5.7 µM. 1,200 compounds, 27% hits;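 active = inhibition above the mean plus 3 SD of solvent-only control wells, limit set per screening run, cut at about 16% in these data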;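 note: 0% = DMSO with IFN-gamma and 100% = nifuroxazide control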
* hit, by the source's call; . = no result given.

SMILES	STAT3 activator	STAT1 blocker	FLuc stim CS	STAT3 inh-1	FLuc inhib CS	STAT1 act	STAT3 inh-2	NFkB inh STAT3ct	STAT1 inh 2
O=C1CN(C(=O)c2ccc(Br)o2)C(c2ccccc2)c2cc(Cl)ccc2N1 (stereo not given)	124.4	8.4	1	-19.6	-4.9	92.4	.	.	.
COC(=O)c1ccc(COC(=O)c2[nH]c(C)c(C(C)=O)c2C)o1	61.6	23.6	1	46.8*	2.8	78.6	51.9*	11.2	5.2
CCN(CC)c1ccc(C=C2C(=O)OC(c3ccccc3)OC2=O)cc1 (stereo not given)	93.9	-4.7	1.1	17.7	-6.0	103.6	.	.	.
CCCCOC(=O)c1[nH]c2c(c1C)C(=O)CC(c1cc(OC)c(OC)c(OC)c1)C2 (stereo not given)	56.9	23.1	1	52.9*	-4.1	79.2	62.9*	23.5*	24.3*
Oc1ccc(N=Nc2ccc3c(c2)OCCO3)c2cccnc12	50.9	8.6	0.7	62.9*	27.9	90.9	-4.6	-11.8	-36.8
O=C(Nc1ccncc1)c1ccc(-c2ccccc2)cc1	31.4	15.4	0.7	82.4*	26.2	84.1	76.8*	4.7	6.6
CCOC(=O)c1ccc(NC(=O)c2ccc(CN3CCOCC3)cc2)cc1	45.4	7.0	1	67.9*	-1.2	92.9	69.4*	11.6	6.7
CCCNC(=O)Cn1c(=O)cnc2ccccc21	93.9	0.9	1.1	3.2	-6.8	99.2	.	.	.
Cc1ccccc1COC(=O)c1nn(-c2ccccc2)nc1N	78.2	-11.8	1	27.8	-2.9	109.3	.	.	.
O=C(NCCc1ccccc1)c1ccc2nccnc2c1	55.9	19.8	0.2	54.5*	77.0*	80.6	16.5	-8.9	-67.5
O=C(CSc1ncnc2ccccc12)N1CCCC1	106.5	-9.1	1	1.1	-3.9	108.2	.	.	.
COCCn1c(SCCCC(=O)c2ccc(Br)cc2)nnc1-c1ccncc1	55.1	18.7	1	52.6*	-1.4	82.7	45.5*	13.2*	15.9
CC(C)OP(=O)(OC(C)C)C(C)NC(=O)Cc1ccccc1 (stereo not given)	97.9	0.1	1.1	7.1	-8.3	99.8	.	.	.
Cc1cc(C)c2cc3c(N)c(C(=O)N4CCc5ccccc5C4)sc3nc2c1	99.5	-2.8	1.1	3.4	-5.8	102.5	.	.	.
O=C(Nc1ccn(Cc2ccccc2F)n1)c1ccc(COc2ccc(Br)cc2)cc1	65.9	-2.7	0.9	47.0*	6.6	102.4	52.2*	8.4	-19.7
C/C(=N\NC(=O)c1cccc(S(=O)(=O)Nc2cccc(Cl)c2)c1)c1cccs1	105.1	-5.6	1.1	-0.2	-6.1	105.1	.	.	.
CCc1nc2ccccc2n1Cc1ccccc1F	102.0	8.8	1	-2.7	-4.2	91.8	.	.	.
COc1cccc(-c2nc(N3CCC(C)CC3)c3ccccc3n2)c1O	121.7	3.4	1	-20.6	-0.7	96.9	.	.	.
O=C(COC(=O)CC1CCCC1)Nc1ccc(OC(F)F)cc1	107.0	-13.8	1	-1.1	-1.0	111.4	.	.	.
COc1ccc(/C=C\c2nc(=O)c3ccccc3o2)cc1	49.4	-1.0	0.1	62.3*	93.3*	100.2	-9.3	-6.9	-2.9
O=C(c1ccco1)N1CCN(C(=O)c2ccc(COc3ccc4c(c3)CCC4)o2)CC1	98.4	-35.4	1	5.8	4.2	132.4*	.	.	.
CC(C)(C)S(=O)(=O)c1cnc2c(-c3ccsc3)cnn2c1N	119.1	-36.6	0.9	-14.9	8.5	132.4*	.	.	.
O=C(NC1CC1)C1=C[C@@H](C2CCCCC2)C[C@@H](OCc2ccc(CO)cc2)O1	.	5.9	1	.	-1.7	95.9	.	.	.
CC(=O)c1sc(NC(=O)C(C)(C)C)nc1C	105.2	2.5	1	-4.3	-4.8	97.6	.	.	.
Cc1ccc(-n2cc(C(=O)c3ccccc3O)cn2)cc1	37.8	12.0	0.3	79.1*	67.5*	89.3	34.2	37.3*	-96.7
SMILES	STAT3 activator	STAT1 blocker	FLuc stim CS	STAT3 inh-1	FLuc inhib CS	STAT1 act	STAT3 inh-2	NFkB inh STAT3ct	STAT1 inh 2
O=C(O)COc1ccc(C(=O)Cc2ccc3c(c2)OCCCO3)c(O)c1	102.5	10.5	1	2.1	4.2	90.5	.	.	.
Cc1c(C(=O)Nc2ccc(F)cc2)nnn1-c1cccc(C(F)(F)F)c1	74.7	-2.1	1	31.9	2.8	100.8	.	.	.
COc1ccc(NC(=O)c2c(NC(=O)CNCC(C)C)sc3c2CCC3)c(OC)c1	94.0	-0.9	1	14.5	1.5	99.6	.	.	.
O=C(CSc1nc2ccccc2s1)N1CCCCC1	113.4	-25.3	0.9	-19.6	7.7	123.4	.	.	.
CCS(=O)(=O)Nc1ccc(C2=NN(C(=O)c3ccco3)C(c3ccc(C)cc3)C2)cc1 (stereo not given)	81.9	8.0	1	31.7	-1.0	92.8	.	.	.
Cc1c(C(=O)Nc2ccccc2)csc1-c1ccccc1	54.5	-36.5	0.2	55.4*	82.4*	137.2*	33.2	-21.9	-111.1
O=C(c1cc2sccc2n1Cc1ccc(F)cc1)N1CCN(c2nc3ccccc3s2)CC1	62.1	22.0	1	46.6*	-4.7	88.7	36.4	8.4	16.9*
Cc1c(Cl)cnc(NC(=O)COC(=O)CCc2nc3ccccc3s2)c1Cl	105.2	-0.8	1	-11.5	-3.4	100.7	.	.	.
COc1ccc(CNC(=O)c2cc3c(C)nc4ccccc4c3o2)c(OC)c1	38.5	30.2	1.1	79.1*	-10.8	72.7	59.8*	14.6*	19.8*
Cc1ccc(NC(=S)N=Nc2c(O)[nH]c3ccccc23)cc1	86.2	-25.3	1	22.3	-3.9	122.0	.	.	.
O=C(Nc1ccc(Cc2ccncc2)cc1)c1ccc(S(=O)(=O)N2CCCC2)cc1	44.2	21.3	1.1	68.0*	-5.2	79.0	66.4*	14.8*	15.3
Nc1nc(Cl)cc(N2CCC(c3cc(-c4ccc(Cl)cc4)n[nH]3)CC2)n1	61.1	24.2	1.1	52.6*	-8.7	78.2	45.6*	-3.4	21.0*
O=C1c2ccccc2-c2nnc(-c3ccc(F)cc3)cc21	54.8	-14.9	0.2	55.8*	78.7*	114.6	46.8*	18.7*	-13.5
O=C(Nc1ccc2c(c1)OCCO2)c1cc2ccccc2o1	47.3	18.7	0.1	65.5*	92.1*	82.2	21.0	-26.0	-114.1
CCN(CC)CCN(C(=O)CCOc1ccccc1)c1nc2ccc(F)cc2s1	100.7	-4.4	1	10.9	-2.7	103.3	.	.	.
